ChEMBL document CHEMBL1141217, “cycloSal-PMEA and cycloAmb-PMEA: potentially new phosphonate prodrugs based on the cycloSal-pronucleotide approach” (J Med Chem, 2005)
pEC50, pIC50: −log10 of the molar value. Values belong to the compound of their own block, whether it stands above or below them. Calls of active or inactive are those of the source. The calls are words filed in the database; no cut-off is given here.

How the values were obtained:
[1] = Inhibitory activity against human acetyl cholinesterase
[2] = Chemical stability in phosphate buffer at pH 7.3; assay type: physicochemical; details: read-out: Stability (converted)
How it was run: (§1)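 Triesters hydrolysed at 37 °C in phosphate buffer pH 7.3 or citrate buffer pH 2.0, with AZT as internal standard; final 0.96 mM triester, 24.8 mM buffer. Aliquots quenched with glacial acetic acid and frozen, then analysed by reversed-phase HPLC with UV at 250 nm. t1/2 from rate constants of starting-triester peak decay; mean of duplicates.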

[3] = Chemical stability in citrate buffer at pH 2.0; assay type: physicochemical; how it was run: as §1
[4] = target: Cholinesterase (Homo sapiens, UniProt P06276); experiment: Inhibitory activity against human butyryl cholinesterase
[5] = system: Human immunodeficiency virus 1; experiment: Antiviral potency against HIV1 in CEM/O cells; assay type: functional, organism-based; details: Human immunodeficiency virus 1, CEM/O
How it was run: (§2)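 CEM cells at 4×10^5 cells/mL infected with HIV-1 or HIV-2 (ROD) at ~100 CCID50 per mL; virus stocks from infected MT-4 cell supernatants. Infected cells mixed with serial compound dilutions. After 4–5 days, giant cell formation scored microscopically; EC50 = concentration giving 50% protection.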

[6] = system: Human immunodeficiency virus 2; experiment: Antiviral potency against HIV2 in CEM/O cells; assay type: functional, organism-based; details: Human immunodeficiency virus 2, CEM/O; how it was run: as §2
[7] = system: CCRF-CEM; experiment: Cytotoxicity against CEM/O cells; assay type: functional; details: Homo sapiens
[8] = Half life in CEM/O cells; assay type: ADME, cell-based; details: human, CEM/O cells (CCRF-CEM cell line)
How it was run: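 Triester (1.5 mM stock in DMSO) incubated with CEM cell extract plus MgCl2 (70 mM stock) for 8 h. Stopped with acidic methanol, 5 min at 0 °C, centrifuged and filtered; supernatant analysed by reversed-phase HPLC with UV at 250 nm.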

[9] = LogP using HPLC method; assay type: physicochemical

Chain of Cholinesterase (P06276 whole entry): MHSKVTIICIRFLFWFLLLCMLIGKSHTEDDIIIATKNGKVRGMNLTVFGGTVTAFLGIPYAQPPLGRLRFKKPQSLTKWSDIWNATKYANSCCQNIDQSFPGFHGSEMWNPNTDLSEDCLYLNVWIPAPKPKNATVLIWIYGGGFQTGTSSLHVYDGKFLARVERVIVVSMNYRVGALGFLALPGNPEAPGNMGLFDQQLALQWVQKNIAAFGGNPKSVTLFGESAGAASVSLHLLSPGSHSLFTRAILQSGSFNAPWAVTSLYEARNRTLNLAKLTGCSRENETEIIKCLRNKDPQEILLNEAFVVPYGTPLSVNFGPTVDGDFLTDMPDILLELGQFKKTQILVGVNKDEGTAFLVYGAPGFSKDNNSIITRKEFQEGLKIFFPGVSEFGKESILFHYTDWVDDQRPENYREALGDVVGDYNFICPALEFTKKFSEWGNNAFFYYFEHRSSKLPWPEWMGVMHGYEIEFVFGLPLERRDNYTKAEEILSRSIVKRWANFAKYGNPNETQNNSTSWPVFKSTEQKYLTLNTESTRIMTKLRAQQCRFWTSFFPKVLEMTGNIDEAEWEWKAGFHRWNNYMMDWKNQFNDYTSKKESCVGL

SMILES: CC(C)(C)c1cc2c(c(C(C)(C)C)c1)OP(=O)(COCCn1cnc3c(N)ncnc31)OC2 (stereo unspecified)
Activity [1]: inactive
half-life [2]: 3.05 h
Stability [3]: 9.6 h
pIC50 [4]: < 4.30
pEC50 [5]: 5.26
pEC50 [6]: 5.28
CC50 [7]: 17 µM
half-life [8]: 3 h
logP [9]: 1.72

SMILES: Cc1cccc2c1NP(=O)(COCCn1cnc3c(N)ncnc31)OC2 (stereo unspecified)
Activity [1]: inactive
half-life [2]: 21.3 h
Stability [3]: 29 h
pIC50 [4]: < 4.30
pEC50 [5]: 4.54
pEC50 [6]: 4.25
CC50 [7]: > 250 µM
logP [9]: 0.45

SMILES: CC(C)(C)c1cccc2c1OP(=O)(COCCn1cnc3c(N)ncnc31)OC2 (stereo unspecified)
Activity [1]: inactive
half-life [2]: 4.05 h
Stability [3]: 23.7 h
pIC50 [4]: < 4.30
pEC50 [5]: 5.52
pEC50 [6]: 5.35
CC50 [7]: 29 µM
half-life [8]: 3 h
logP [9]: 0.47

SMILES: Nc1ncnc2c1ncn2CCOCP1(=O)Nc2cccc(F)c2CO1 (stereo unspecified)
Activity [1]: inactive
half-life [2]: 1.3 h
pIC50 [4]: < 4.30
pEC50 [5]: 4.55
pEC50 [6]: 4.59
CC50 [7]: 244 µM
logP [9]: 0.49

half-life [2]: 14.7 h
pEC50 [5]: 6.74
pEC50 [6]: 7.12
SMILES: CC(C)(C)C(=O)OCOP(=O)(COCCn1cnc2c(N)ncnc21)OCOC(=O)C(C)(C)C [ADEFOVIR DIPIVOXIL]
CC50 [7]: 0.74 µM

SMILES: Nc1ncnc2c1ncn2CCOCP1(=O)OCc2ccccc2O1 (stereo unspecified)
Activity [1]: inactive
half-life [2]: 0.09 h
pIC50 [4]: < 4.30
half-life [8]: 0.1 h

SMILES: Cc1cccc2c1OP(=O)(COCCn1cnc3c(N)ncnc31)OC2 (stereo unspecified)
Activity [1]: inactive
half-life [2]: 0.56 h
pIC50 [4]: < 4.30
half-life [8]: 0.6 h

SMILES: Nc1ncnc2c1ncn2CCOCP1(=O)Nc2ccccc2CO1 (stereo unspecified)
Activity [1]: inactive
half-life [2]: 4 h
Stability [3]: 9.6 h
pIC50 [4]: < 4.30
pEC50 [5]: 4.70
pEC50 [6]: 4.68
CC50 [7]: 183 µM
logP [9]: 0.23

SMILES: Nc1ncnc2c1ncn2CCOCP(=O)(O)O [ADEFOVIR]
pEC50 [5]: 5.00
pEC50 [6]: 5.00
CC50 [7]: 50 µM
